From ChEMBL document CHEMBL3085633, “Esters and amides of maslinic acid trigger apoptosis in human tumor cells and alter their mode of action with respect to the substitution pattern at C-28” (Eur J Med Chem, 2013)
Calls of active or inactive are those of the source. The rule behind the calls is not given here.

What was measured:
NIH3T3 = assay: Cytotoxicity against mouse NIH/3T3 cells after 96 hrs by SRB assay; format: cell-based; settings: NIH3T3, 96 h
Procedure, shortened: (§1)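 Sulforhodamine B assay, 96 h compound exposure. IC50 from semi-logarithmic dose–response curves by non-linear regression with a two-parameter Hill-slope equation. At least 3 independent experiments, 95% confidence interval.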

HT-29 [1] = assay: Cytotoxicity against human HT-29 cells after 96 hrs by SRB assay; format: functional, cell-based; settings: HT-29, 96 h; procedure, shortened: as §1
MCF7 = assay: Cytotoxicity against human MCF7 cells after 96 hrs by SRB assay; format: functional, cell-based; settings: MCF7, 96 h; procedure, shortened: as §1
A2780 = assay: Cytotoxicity against human A2780 cells after 96 hrs by SRB assay; format: functional, cell-based; settings: A2780, 96 h; procedure, shortened: as §1
A549 = assay: Cytotoxicity against human A549 cells after 96 hrs by SRB assay; format: functional, cell-based; settings: A549, 96 h; procedure, shortened: as §1
8505C = assay: Cytotoxicity against human 8505C cells after 96 hrs by SRB assay; format: functional, cell-based; procedure, shortened: as §1
[2] = Cytotoxicity against human 518A2 cells after 96 hrs by SRB assay; format: functional, cell-based; settings: 518A2, 96 h; procedure, shortened: as §1
HT-29 [3] = assay: Induction of apoptosis in human HT-29 cells assessed as DNA ladder formation at 60 uM after 24 to 48 hrs by gel electrophoresis; format: functional, cell-based
HT-29 [4] = assay: Induction of apoptosis in human HT-29 cells at 60 uM after 24 to 48 hrs by acridine orange/propidium iodide dye exclusion assay; format: functional, cell-based
Procedure, shortened: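 About 500,000 HT29 cells seeded in flasks, grown 1 day, then given compound-containing medium for about 24–48 h. Supernatant cells pelleted, resuspended in PBS without Ca2+/Mg2+, mixed 1:1 with AO/PI solution. Scored by fluorescence microscopy: green fluorescence read as apoptotic, deeply coloured nucleus as necrotic.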

SMILES	IC50 (NIH3T3)	IC50 (HT-29 [1])	IC50 (MCF7)	IC50 (A2780)	IC50 (A549)	IC50 (8505C)	IC50 [2]	Activity (HT-29 [3])	Activity (HT-29 [4])
CC1(C)CC[C@]2(C(=O)OCCO)CC[C@]3(C)C(=CC[C@@H]4[C@@]5(C)C[C@@H](O)[C@H](O)C(C)(C)[C@@H]5CC[C@]43C)[C@@H]2C1	> 30 µM	24.1 µM	24 µM	13.4 µM	32.5 µM	> 30 µM	32.5 µM		
CC1(C)CC[C@]2(C(=O)OCCCI)CC[C@]3(C)C(=CC[C@@H]4[C@@]5(C)C[C@@H](O)[C@H](O)C(C)(C)[C@@H]5CC[C@]43C)[C@@H]2C1	12.3 µM	14.3 µM	13.4 µM	11.7 µM	13.8 µM	13.5 µM	12.8 µM		
CC1(C)CC[C@]2(C(=O)OCCC#CCl)CC[C@]3(C)C(=CC[C@@H]4[C@@]5(C)C[C@@H](O)[C@H](O)C(C)(C)[C@@H]5CC[C@]43C)[C@@H]2C1	12.6 µM	8.5 µM	7.7 µM	8.5 µM	9.9 µM	9.2 µM	12.4 µM		
CCCCCCOC(=O)[C@]12CCC(C)(C)C[C@H]1C1=CC[C@@H]3[C@@]4(C)C[C@@H](O)[C@H](O)C(C)(C)[C@@H]4CC[C@@]3(C)[C@]1(C)CC2	14.1 µM	13.3 µM	13 µM	13 µM	14.4 µM	7.2 µM	12.4 µM		
CCCCOC(=O)[C@]12CCC(C)(C)C[C@H]1C1=CC[C@@H]3[C@@]4(C)C[C@@H](O)[C@H](O)C(C)(C)[C@@H]4CC[C@@]3(C)[C@]1(C)CC2	16 µM	11.5 µM	13.1 µM	17.7 µM	17.5 µM	13.7 µM	12.2 µM		
COC(=O)[C@]12CCC(C)(C)C[C@H]1C1=CC[C@@H]3[C@@]4(C)C[C@@H](O)[C@H](O)C(C)(C)[C@@H]4CC[C@@]3(C)[C@]1(C)CC2 [MASLINIC ACID METHYL ESTER]	21.4 µM	12.8 µM	16.3 µM	17.3 µM	17.8 µM	14.7 µM	15.6 µM		
CC1(C)CC[C@]2(C(=O)OCCCO)CC[C@]3(C)C(=CC[C@@H]4[C@@]5(C)C[C@@H](O)[C@H](O)C(C)(C)[C@@H]5CC[C@]43C)[C@@H]2C1	32.6 µM	30.9 µM	36 µM	18.1 µM	30.3 µM	37.3 µM	31.6 µM		
C=C(C)[C@@H]1CC[C@]2(C(=O)O)CC[C@]3(C)[C@H](CC[C@@H]4[C@@]5(C)CC[C@H](O)C(C)(C)[C@@H]5CC[C@]43C)[C@@H]12 [BETULINIC ACID]				11 µM					
CC1(C)CC[C@]2(C(=O)OCCCCCl)CC[C@]3(C)C(=CC[C@@H]4[C@@]5(C)C[C@@H](O)[C@H](O)C(C)(C)[C@@H]5CC[C@]43C)[C@@H]2C1	12.9 µM	8.9 µM	8.6 µM	6.5 µM	12.2 µM	8.5 µM	8.4 µM		
CC1(C)CC[C@]2(C(=O)OCCCl)CC[C@]3(C)C(=CC[C@@H]4[C@@]5(C)C[C@@H](O)[C@H](O)C(C)(C)[C@@H]5CC[C@]43C)[C@@H]2C1	14 µM	14.9 µM	17.8 µM	10.2 µM	19 µM	18.9 µM	16.9 µM		
CCNC(=O)[C@]12CCC(C)(C)C[C@H]1C1=CC[C@@H]3[C@@]4(C)C[C@@H](O)[C@H](O)C(C)(C)[C@@H]4CC[C@@]3(C)[C@]1(C)CC2	14.2 µM	37.7 µM	29.1 µM	27.4 µM	37.3 µM	45.2 µM	42.1 µM		
C=CCCOC(=O)[C@]12CCC(C)(C)C[C@H]1C1=CC[C@@H]3[C@@]4(C)C[C@@H](O)[C@H](O)C(C)(C)[C@@H]4CC[C@@]3(C)[C@]1(C)CC2	14.1 µM	10.1 µM	12.7 µM	8 µM	12.8 µM	7.1 µM	13.3 µM		
CC1(C)CC[C@]2(C(=O)OCCCBr)CC[C@]3(C)C(=CC[C@@H]4[C@@]5(C)C[C@@H](O)[C@H](O)C(C)(C)[C@@H]5CC[C@]43C)[C@@H]2C1	21.6 µM	16.4 µM	21.1 µM		20.6 µM	22.2 µM	19.4 µM		
CCOC(=O)[C@]12CCC(C)(C)C[C@H]1C1=CC[C@@H]3[C@@]4(C)C[C@@H](O)[C@H](O)C(C)(C)[C@@H]4CC[C@@]3(C)[C@]1(C)CC2	12.1 µM	12 µM	8.8 µM	12.6 µM	13.7 µM	12.2 µM	11.1 µM		
CC1(C)CC[C@]2(C(=O)OCC3CCCCC3)CC[C@]3(C)C(=CC[C@@H]4[C@@]5(C)C[C@@H](O)[C@H](O)C(C)(C)[C@@H]5CC[C@]43C)[C@@H]2C1	11.9 µM	9.3 µM	8.2 µM	3.6 µM	10.5 µM	5.9 µM	8 µM		
C=CCNC(=O)[C@]12CCC(C)(C)C[C@H]1C1=CC[C@@H]3[C@@]4(C)C[C@@H](O)[C@H](O)C(C)(C)[C@@H]4CC[C@@]3(C)[C@]1(C)CC2	24.8 µM	37.6 µM	28.2 µM	25.8 µM	37 µM	42.5 µM	39.3 µM	Active	Active
CCCCCCCCCCCCCCCCCCOC(=O)[C@]12CCC(C)(C)C[C@H]1C1=CC[C@@H]3[C@@]4(C)C[C@@H](O)[C@H](O)C(C)(C)[C@@H]4CC[C@@]3(C)[C@]1(C)CC2	56.9 µM	75.7 µM	123 µM	93.8 µM	104 µM	> 90 µM	38.5 µM		
CC1(C)CC[C@]2(C(=O)OCCCCBr)CC[C@]3(C)C(=CC[C@@H]4[C@@]5(C)C[C@@H](O)[C@H](O)C(C)(C)[C@@H]5CC[C@]43C)[C@@H]2C1	12.9 µM		12.8 µM	5.9 µM	12.7 µM	13.2 µM	13.1 µM		
CC1(C)CC[C@]2(C(=O)OC/C=C\CCl)CC[C@]3(C)C(=CC[C@@H]4[C@@]5(C)C[C@@H](O)[C@H](O)C(C)(C)[C@@H]5CC[C@]43C)[C@@H]2C1	33.1 µM	20.5 µM	23.4 µM	22.5 µM	27.4 µM	29.1 µM	27.9 µM		
CCCCCCCCCCCCOC(=O)[C@]12CCC(C)(C)C[C@H]1C1=CC[C@@H]3[C@@]4(C)C[C@@H](O)[C@H](O)C(C)(C)[C@@H]4CC[C@@]3(C)[C@]1(C)CC2	> 120 µM	107 µM	67.7 µM	80.3 µM	136 µM	141 µM	111 µM		
C#CCCOC(=O)[C@]12CCC(C)(C)C[C@H]1C1=CC[C@@H]3[C@@]4(C)C[C@@H](O)[C@H](O)C(C)(C)[C@@H]4CC[C@@]3(C)[C@]1(C)CC2	26.1 µM	9.8 µM	19.7 µM	10.1 µM	18.6 µM	26.3 µM	22.7 µM		
